According to ChEMBL document CHEMBL4390662, “Design, synthesis and biological evaluation of novel α-acyloxy carboxamides via Passerini reaction as caspase 3/7 activators” (Eur J Med Chem, 2019):
Values after ≈ are worked out from the molar mass of the structure shown. Active and inactive are the calls of the source. The calls are words filed in the database; no cut-off is given here.

Columns and labels:
[1] = tested on: Candida albicans; assay: Antimicrobial activity against Candida albicans ATCC 90028 incubated for 24 hrs by microdilution assay; type: functional
Procedure, shortened: (§1)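 Two-fold serial dilutions of test solutions made in Mueller Hinton broth and inoculated. Incubated at 37°C for 24 h. MIC taken as the lowest concentration with no growth. Ciprofloxacin is the antibacterial reference, fluconazole the antifungal one, and DMSO the blank.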

[2] = tested on: HepG2; assay: Cytotoxicity against human HepG2 cells assessed as cell growth inhibition incubated for 72 hrs by MTT assay; type: functional, cell-based; settings: HepG2, 72 h
Procedure, shortened: (§2)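 Cells grown in RPMI-1640 with 10% FBS and seeded at 5×10^3 per well. After 24 h, serial concentrations given for 72 h at 37°C, 5% CO2. Then 5 mg/mL MTT stock added for 3 h, formazan dissolved in DMSO, A570 read. IC50 calculated from the curves.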

[3] = tested on: Escherichia coli; assay: Antimicrobial activity against Escherichia coli ATCC 25922 incubated for 24 hrs by agar well diffusion assay; type: functional
Procedure, shortened: (§3)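 Nutrient agar spread with 100 µL inoculum: bacteria at 1×10^8 CFU/mL, fungi at 1×10^6 CFU/mL. 10 mm wells loaded with 100 µL of compound in DMSO (final 1 mg/mL). Bacteria incubated 24 h at 37 °C, fungi 48 h at 28 °C. Inhibition zones measured in mm. Ciprofloxacin and fluconazole standards at 1 mg/mL, DMSO negative control.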

[4] = Selectivity index, ratio of IC50 for human WI38 cells to IC50 for human MCF7 cells; type: toxicity; settings: WI38 cells versus MCF7 cells, read-out: Ratio IC50
Procedure, shortened: (§4)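 SI calculated as IC50 on normal Wi-38 fibroblasts divided by IC50 on the cancer cell line. Both came from 72 h MTT assays.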

[5] = Selectivity index, ratio of IC50 for human WI38 cells to IC50 for human HepG2 cells; type: toxicity; settings: WI38 cells versus HepG2 cells, read-out: Ratio IC50; procedure, shortened: as §4
[6] = tested on: Enterococcus faecalis; assay: Antimicrobial activity against Enterococcus faecalis ATCC 29212 incubated for 24 hrs by agar well diffusion assay; type: functional; procedure, shortened: as §3
[7] = tested on: Pseudomonas aeruginosa; assay: Antimicrobial activity against Pseudomonas aeruginosa ATCC 27853 incubated for 24 hrs by agar well diffusion assay; type: functional; procedure, shortened: as §3
[8] = tested on: NFS-60; assay: Cytotoxicity against mouse NFS60 cells assessed as cell growth inhibition incubated for 72 hrs by MTT assay; type: functional, cell-based; settings: NFS-60, 72 h; procedure, shortened: as §2
[9] = tested on: WI-38; assay: Cytotoxicity against human WI38 cells assessed as cell growth inhibition incubated for 72 hrs by MTT assay; type: cell-based; settings: for IC50: Homo sapiens, WI-38, 72 h; for EC100: human, wi-38, 72 h
Procedure, shortened: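 Wi-38 fibroblasts grown in DMEM with 10% FBS and seeded at 5×10^3 per well. Attachment 24 h, then serial concentrations for 72 h at 37°C, 5% CO2. MTT stock (5 mg/mL) added for 3 h at 37°C, DMSO solubilization, absorbance at 570 nm. IC50 estimated.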

[10] = tested on: Staphylococcus aureus; assay: Antimicrobial activity against Staphylococcus aureus ATCC 25923 incubated for 24 hrs by agar well diffusion assay; type: functional; procedure, shortened: as §3
[11] = Selectivity index, ratio of IC50 for human WI38 cells to IC50 for mouse NFS60 cells; procedure, shortened: as §4
[12] = tested on: Escherichia coli; assay: Antimicrobial activity against Escherichia coli ATCC 25922 incubated for 24 hrs by microdilution assay; type: functional; settings: ATCC 25922, 24 h; procedure, shortened: as §1
[13] = tested on: Staphylococcus aureus; assay: Antimicrobial activity against Staphylococcus aureus ATCC 25923 incubated for 24 hrs by microdilution assay; type: functional; procedure, shortened: as §1
[14] = tested on: MCF7; assay: Cytotoxicity against human MCF7 cells assessed as cell growth inhibition incubated for 72 hrs by MTT assay; type: functional, cell-based; settings: MCF7, 72 h; procedure, shortened: as §2
[15] = tested on: Candida albicans; assay: Antimicrobial activity against Candida albicans ATCC 90028 incubated for 48 hrs by agar well diffusion assay; type: functional; procedure, shortened: as §3

## CC(=O)Oc1ccccc1C(=O)OC1(C(=O)Nc2ccc([N+](=O)[O-])cc2)CCCCC1
[1]
  MIC: inactive
[2]
  IC50: 0.0177 µM
[3]
  diameter of the inhibition zone (DIZ): 16 mm
[4]
  selectivity ratio: 2.86
[5]
  selectivity ratio: 2.73
[6]
  diameter of the inhibition zone (DIZ): inactive
[7]
  diameter of the inhibition zone (DIZ): 16 mm
[8]
  IC50: 0.0113 µM
[9]
  IC50: 0.0484 µM
  EC100: 0.0355 µM
[10]
  diameter of the inhibition zone (DIZ): inactive
[11]
  Ratio IC50: 4.283
[12]
  MIC: 2400 µM (≈ 1020 µg/mL)
[13]
  MIC: inactive
[14]
  IC50: 0.0169 µM
[15]
  diameter of the inhibition zone (DIZ): inactive

## COc1ccc(C(=O)OC2(C(=O)Nc3ccc([N+](=O)[O-])cc3)CCCCC2)cc1
[1]
  MIC: inactive
[2]
  IC50: 0.0571 µM
[3]
  diameter of the inhibition zone (DIZ): 12 mm
[4]
  selectivity ratio: 0.97
[5]
  selectivity ratio: 0.7
[6]
  diameter of the inhibition zone (DIZ): inactive
[7]
  diameter of the inhibition zone (DIZ): 12 mm
[8]
  IC50: 0.0388 µM
[9]
  IC50: 0.04 µM
  EC100: 0.0178 µM
[10]
  diameter of the inhibition zone (DIZ): inactive
[11]
  Ratio IC50: 1.031
[12]
  MIC: 2570 µM (≈ 1020 µg/mL)
[13]
  MIC: inactive
[14]
  IC50: 0.0412 µM
[15]
  diameter of the inhibition zone (DIZ): inactive

## CCC(=O)OC1(C(=O)Nc2ccc([N+](=O)[O-])cc2)CCCCC1
[2]
  IC50: 0.0215 µM
[3]
  diameter of the inhibition zone (DIZ): inactive
[4]
  selectivity ratio: 3.16
[5]
  selectivity ratio: 2.07
[6]
  diameter of the inhibition zone (DIZ): inactive
[7]
  diameter of the inhibition zone (DIZ): 12 mm
[8]
  IC50: 0.0064 µM
[9]
  IC50: 0.0446 µM
  EC100: 0.0169 µM
[10]
  diameter of the inhibition zone (DIZ): inactive
[11]
  Ratio IC50: 6.968
[14]
  IC50: 0.0141 µM
[15]
  diameter of the inhibition zone (DIZ): inactive

## O=C(OC1(C(=O)Nc2ccc([N+](=O)[O-])cc2)CCCCC1)c1ccc(C(F)(F)F)cc1
[2]
  IC50: 0.0291 µM
[3]
  diameter of the inhibition zone (DIZ): inactive
[4]
  selectivity ratio: 6.83
[5]
  selectivity ratio: 6.36
[6]
  diameter of the inhibition zone (DIZ): inactive
[7]
  diameter of the inhibition zone (DIZ): inactive
[8]
  IC50: 0.026 µM
[9]
  IC50: 0.185 µM
  EC100: 0.0398 µM
[10]
  diameter of the inhibition zone (DIZ): inactive
[11]
  Ratio IC50: 7.115
[14]
  IC50: 0.0271 µM
[15]
  diameter of the inhibition zone (DIZ): inactive

## O=C(OC1(C(=O)Nc2ccc([N+](=O)[O-])cc2)CCCCC1)c1ccccc1
[2]
  IC50: 0.734 µM
[4]
  selectivity ratio: 0.272
[5]
  selectivity ratio: 0.335
[8]
  IC50: 0.766 µM
[9]
  IC50: 0.246 µM
  EC100: 0.148 µM
[11]
  Ratio IC50: 0.322
[14]
  IC50: 0.903 µM

## O=C(OC1(C(=O)Nc2ccc([N+](=O)[O-])cc2)C(=O)c2ccccc2C1=O)c1ccc(C(F)(F)F)cc1
[2]
  IC50: 0.428 µM
[4]
  selectivity ratio: 5
[5]
  selectivity ratio: 4.59
[8]
  IC50: 0.484 µM
[9]
  IC50: 1.96 µM
  EC100: 0.635 µM
[11]
  Ratio IC50: 4.057
[14]
  IC50: 0.393 µM

## Cc1ccccc1C(=O)OC1(C(=O)Nc2ccc([N+](=O)[O-])cc2)CCCCC1
[4]
  selectivity ratio: 0.682
[9]
  IC50: 0.352 µM
  EC100: 0.018 µM
[14]
  IC50: 0.516 µM

## O=C(/C=C/c1ccccc1)OC1(C(=O)Nc2ccc([N+](=O)[O-])cc2)CCCCC1
[2]
  IC50: 0.0529 µM
[3]
  diameter of the inhibition zone (DIZ): inactive
[4]
  selectivity ratio: 0.711
[5]
  selectivity ratio: 0.774
[6]
  diameter of the inhibition zone (DIZ): inactive
[7]
  diameter of the inhibition zone (DIZ): inactive
[8]
  IC50: 0.0505 µM
[9]
  IC50: 0.041 µM
  EC100: 0.0197 µM
[10]
  diameter of the inhibition zone (DIZ): inactive
[11]
  Ratio IC50: 0.811
[14]
  IC50: 0.0576 µM
[15]
  diameter of the inhibition zone (DIZ): inactive

## O=C(O)c1cn(C2CC2)c2cc(N3CCNCC3)c(F)cc2c1=O [CIPROFLOXACIN]
[3]
  diameter of the inhibition zone (DIZ): 43 mm
[6]
  diameter of the inhibition zone (DIZ): 24 mm
[7]
  diameter of the inhibition zone (DIZ): 40 mm
[10]
  diameter of the inhibition zone (DIZ): 26 mm
[12]
  MIC: 3 µM (≈ 0.994 µg/mL)
[13]; ATCC 25923, 24 h
  MIC: 6 µM (≈ 1.99 µg/mL)

## CC(=O)OC1(C(=O)Nc2ccc([N+](=O)[O-])cc2)CCCCC1
[2]
  IC50: 0.519 µM
[4]
  selectivity ratio: 0.957
[5]
  selectivity ratio: 0.743
[8]
  IC50: 0.517 µM
[9]
  IC50: 0.386 µM
  EC100: 0.122 µM
[11]
  Ratio IC50: 0.746
[14]
  IC50: 0.403 µM

## CCOC(=O)c1ccccc1C(=O)OC1(C(=O)Nc2ccc([N+](=O)[O-])cc2)CCCCC1
[2]
  IC50: 0.517 µM
[4]
  selectivity ratio: 0.869
[5]
  selectivity ratio: 0.746
[8]
  IC50: 0.488 µM
[9]
  IC50: 0.386 µM
  EC100: 0.122 µM
[11]
  Ratio IC50: 0.79
[14]
  IC50: 0.444 µM

## OC(Cn1cncn1)(Cn1cncn1)c1ccc(F)cc1F [FLUCONAZOLE]
[1]; ATCC 90028, 24 h
  MIC: 1 µM (≈ 0.306 µg/mL)
[15]
  diameter of the inhibition zone (DIZ): 29 mm

## O=C(OC1(C(=O)Nc2ccc([N+](=O)[O-])cc2)CCCCC1)c1ccccc1I
[4]
  selectivity ratio: 0.639
[9]
  IC50: 0.396 µM
  EC100: 0.0247 µM
[14]
  IC50: 0.619 µM

## CC1(C)CC(=O)C=C(Nc2ccc([N+](=O)[O-])cc2)C1
[2]
  IC50: 0.667 µM
[4]
  selectivity ratio: 0.534
[5]
  selectivity ratio: 0.478
[8]
  IC50: 0.645 µM
[9]
  IC50: 0.319 µM
  EC100: 0.157 µM
[11]
  Ratio IC50: 0.494
[14]
  IC50: 0.597 µM

## O=C(OC1(C(=O)Nc2ccc([N+](=O)[O-])cc2)CCCCC1)c1ccc(Br)cc1
[2]
  IC50: 0.284 µM
[4]
  selectivity ratio: 2.21
[5]
  selectivity ratio: 1.84
[8]
  IC50: 0.236 µM
[9]
  IC50: 0.523 µM
  EC100: 0.0095 µM
[11]
  Ratio IC50: 2.216
[14]
  IC50: 0.237 µM

## O=C(CCC(=O)OC1(C(=O)Nc2ccc([N+](=O)[O-])cc2)CCCCC1)OC1(C(=O)Nc2ccc([N+](=O)[O-])cc2)CCCCC1
[9]
  IC50: 0.203 µM
  EC100: 0.02 µM
